Reference: publication PMC5351328 (Clinical and Translational Science, 2016)

What was measured:
[1] = Safety and tolerability; assay type: in vivo, human
How it was run: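 Adverse events were monitored continuously and graded with the Division of AIDS toxicity scale. Hematology, clinical chemistry, urinalysis and 12-lead ECG were done at screening, baseline (Day –1), Day 14 and Day 28, with hematology and chemistry also at Day 7. Physical exams ran through follow-up (Day 28, or Day 35 for hepatic impairment). Data were summarised descriptively without formal statistical testing.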

[2] = molecular target: CCR2 (Homo sapiens, UniProt P41597); assay: CCR2 antagonist activity: plasma CCR2 ligand; assay type: in vivo; conditions: across all groups, P < 0.05
How it was run: (§1)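 Adults with mild or moderate hepatic impairment and matched controls with normal hepatic function were given an oral 150 mg tablet of the test compound over 14 days. Plasma was sampled on Day 1 (predose), Day 7 and Day 14. CCL2, CCL3 and CCL4 were measured by Luminex multiplex and CCL5 by ELISA. Medians, IQR and change from baseline were reported, with Wilcoxon tests.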

[3] = molecular target: CCR5 (Homo sapiens, UniProt P51681); assay: CCR5 antagonist activity: plasma CCR5 ligand; assay type: in vivo; conditions: for CCL4 median fold-change: P < 0.05
How it was run: as §1

[4] = test system: proinflammatory cytokines (IL-6, TNF-α, IL-1β, TGF-β); assay: Plasma proinflammatory cytokines during treatment; assay type: in vivo, human
How it was run: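 Plasma was taken at Day 1 predose and on treatment Days 7 and 14. IL-6, TNF-α, IL-1β and TGF-β were quantified by Luminex multiplex bead assay, with a magnetic cytokine panel for IL-1β and IL-6. Values were summarised by study day as medians and interquartile ranges, with change from baseline. Comparisons used Wilcoxon tests.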

[5] = test system: I-FABP, flagellin, LBP, sCD14; assay type: in vivo, human; conditions: within each group
How it was run: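 Participants with mild or moderate hepatic impairment and matched normal-function controls received a single-tablet 150 mg oral test compound, dosed over 14 days. I-FABP, flagellin, LBP and sCD14 were quantified by ELISA, following kit instructions, in plasma from Day 1 (predose), Day 7 and Day 14. Results were summarised by day as medians, IQR and change from baseline, using Wilcoxon tests.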

[6] = cited from earlier work
[7] = test system: CYP3A4; conditions: cited from earlier work
[8] = test system: P-glycoprotein; conditions: cited from earlier work
[9] = test system: CYP3A4; conditions: cited from earlier work; remark: listed apart in the source
[10] = cited from earlier work; remark: listed apart in the source
[11] = matched controls (mild) (N = 7)
[12] = matched controls (moderate) (N = 8)
[13] = mild hepatic impairment (N = 8)
[14] = moderate hepatic impairment (N = 8)

CCR5, sequence (P51681 whole entry): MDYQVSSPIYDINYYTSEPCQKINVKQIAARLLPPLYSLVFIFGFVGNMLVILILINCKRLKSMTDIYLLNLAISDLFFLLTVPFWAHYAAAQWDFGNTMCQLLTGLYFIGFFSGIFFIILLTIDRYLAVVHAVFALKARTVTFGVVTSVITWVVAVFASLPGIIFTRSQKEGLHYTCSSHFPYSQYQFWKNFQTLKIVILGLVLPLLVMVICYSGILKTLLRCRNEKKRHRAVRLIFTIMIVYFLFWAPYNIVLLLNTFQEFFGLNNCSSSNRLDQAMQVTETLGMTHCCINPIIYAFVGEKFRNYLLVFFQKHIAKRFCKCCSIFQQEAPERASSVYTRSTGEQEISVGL
CCR2, sequence (P41597 whole entry): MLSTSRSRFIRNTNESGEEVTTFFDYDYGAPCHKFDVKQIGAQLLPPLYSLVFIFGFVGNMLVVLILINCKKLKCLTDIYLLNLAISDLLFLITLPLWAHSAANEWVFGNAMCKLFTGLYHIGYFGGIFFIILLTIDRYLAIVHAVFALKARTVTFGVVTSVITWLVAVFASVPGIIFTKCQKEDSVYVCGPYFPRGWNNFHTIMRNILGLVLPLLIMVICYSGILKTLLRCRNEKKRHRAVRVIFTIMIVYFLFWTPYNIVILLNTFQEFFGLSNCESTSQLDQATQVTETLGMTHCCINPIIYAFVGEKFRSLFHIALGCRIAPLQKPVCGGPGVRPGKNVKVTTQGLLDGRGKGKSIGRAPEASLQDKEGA

CCCCOCCOc1ccc(-c2ccc3c(c2)/C=C(/C(=O)Nc2ccc([S@@+]([O-])Cc4cncn4CCC)cc2)CCCN3CC(C)C)cc1 [cenicriviroc]
Treatment-related AE: Dry mouth [1, 11]: 2 (28.6) N (%) | Treatment-related AE: Epigastric discomfort [1, 11]: 0 (0) N (%) | Treatment-related AE: Flatulence [1, 11]: 0 (0) N (%) | Treatment-related AE: Headache [1, 11]: 1 (14.3) N (%) | Treatment-related AEs Grade 1 [1, 11]: 3 (42.9) N (%) | Treatment-related AEs Grade 2 [1, 11]: 0 (0) N (%) | Treatment-related AEs Grade 3 [1, 11]: 0 (0) N (%) | Treatment-related AEs Grade 4 [1, 11]: 0 (0) N (%) | Participants with any treatment-related AEs [1, 12]: 4 (50.0) N (%) | Treatment-related AE: Dry mouth [1, 12]: 0 (0) N (%) | Treatment-related AE: Epigastric discomfort [1, 12]: 0 (0) N (%) | Treatment-related AE: Flatulence [1, 12]: 1 (12.5) N (%) | Treatment-related AE: Headache [1, 12]: 1 (12.5) N (%) | Treatment-related AEs Grade 1 [1, 12]: 4 (50.0) N (%) | Treatment-related AEs Grade 2 [1, 12]: 0 (0) N (%) | Treatment-related AEs Grade 3 [1, 12]: 0 (0) N (%) | Treatment-related AEs Grade 4 [1, 12]: 0 (0) N (%) | Participants with any treatment-related AEs [1, 13]: 6 (75.0) N (%) | Treatment-related AE: Dry mouth [1, 13]: 0 (0) N (%) | Treatment-related AE: Epigastric discomfort [1, 13]: 1 (12.5) N (%) | Treatment-related AE: Flatulence [1, 13]: 1 (12.5) N (%) | Treatment-related AEs Grade 1 [1, 13]: 6 (75.0) N (%) | Treatment-related AEs Grade 2 [1, 13]: 0 (0) N (%) | Treatment-related AEs Grade 3 [1, 13]: 0 (0) N (%) | Treatment-related AEs Grade 4 [1, 13]: 0 (0) N (%) | Participants with any treatment-related AEs [1, 14]: 4 (50.0) N (%) | Treatment-related AE: Dry mouth [1, 14]: 0 (0) N (%) | Treatment-related AE: Epigastric discomfort [1, 14]: 1 (12.5) N (%) | Treatment-related AE: Flatulence [1, 14]: 0 (0) N (%) | Treatment-related AE: Headache [1, 14]: 1 (12.5) N (%) | Treatment-related AEs Grade 1 [1, 14]: 4 (50.0) N (%) | Treatment-related AEs Grade 2 [1, 14]: 0 (0) N (%) | Treatment-related AEs Grade 3 [1, 14]: 1 (12.5) N (%) | Treatment-related AEs Grade 4 [1, 14]: 0 (0) N (%) | CCL2 median fold-change ([2]; Day 7 vs Day 1 (predose)): 4.4–5.5 | CCL2 median fold-change ([2]; Day 14 vs Day 1 (predose)): 4.8–6.0 | CCL4 median fold-change ([3]; after 7 days of treatment vs Day 1 (predose)): 1.8–2.3 | CCL4 median fold-change ([3]; after 14 days of treatment vs Day 1 (predose)): 1.6–2.5 | CCL3 levels change during treatment ([3]; any group): did not change significantly | CCL5 change during treatment ([3]; matched controls (moderate) only, Day 14 vs Day 1, P = 0.008): increased significantly | IL-1β levels change during treatment ([4]; any group): did not change significantly | IL-6 levels change during treatment ([4]; any group): did not change significantly | TNF-α levels change during treatment ([4]; any group): did not change significantly | TGF-β levels change during treatment ([4]; moderate HI group, Day 1 vs Day 14, P < 0.01): increased | I-FABP change during treatment [5]: None of these markers changed significantly | LBP change during treatment [5]: None of these markers changed significantly | flagellin change during treatment [5]: None of these markers changed significantly | sCD14 change during treatment [5]: None of these markers changed significantly | bound to plasma proteins [6]: > 98% | substrate of CYP3A4 [7]: substrate | substrate of P-glycoprotein [8]: substrate | inhibition of CYP3A4 [9]: weak inhibitor | APRI, FIB-4 and enhanced liver fibrosis score ([10]; HIV-infected participants): decreases | sCD14 levels ([10]; HIV-positive participants (Study 202)): decreased
